The values below come from ChEMBL document CHEMBL5500386, “Design, synthesis and bioactivity evaluation of 4-hydroxycoumarin derivatives as potential anti-inflammatory agents against acute lung injury and colitis” (Eur J Med Chem, 2024).

pIC50: −log10 of the molar value. Active and inactive are the calls of the source. The calls are words filed in the database; no cut-off is given here.

Data set [1] concerns Mus musculus. In words: Antiinflammatory activity in DSS-induced male C57BL/6 mouse model of inflammatory bowel disease assessed as normal appearance of goblet cells at 20 mg/kg, IG administered with compound and DSS for 7 days followed by DSS replacement with distilled water for 3 days by H and E staining based analysis. It is filed as functional, organism-based. Particulars: time 10.0 day.

The nature of data set [2]: Half life in male Sprague-Dawley rat at 10 mg/kg, po measured upto 24 hrs by triple quadrupole mass spectrometric analysis. The class given is ADME, organism-based. Particulars: in vivo. The gist of the method: (§1)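 Male SD rats (8 weeks, 200 g ± 20 g), n = 3 per route. Oral: 10 mg/kg by gavage in 0.05 % DMSO/normal saline, tail-vein blood at 13 times from 10 min to 24 h. IV: 1 mg/kg tail vein in 5 % DMSO/30 % PEG400/65 % saline, 14 samples from 5 min to 24 h. Heparinised plasma precipitated with acetonitrile containing internal standard. Non-compartmental analysis on mean concentrations.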

Data set [3] deals with J774.A1. In words: Inhibition of LPS-induced MAPK activation in mouse J774.A1 cells assessed as reduction in p38 phosphorylation at 5 to 20 uM pretreated for 2 hrs followed by LPS stimulation and measured after 30 mins by Western blot analysis. The class given is cell-based. Particulars: dose 5-20 µM, time 2.5 hrs. The essentials: (§2)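 J774A.1 macrophages pretreated with 20, 10 or 5 μM for 2 h, then LPS 0.5 μg/mL for 30 min. RIPA lysates quantified by Bradford. 40 μg run on 12.5 % SDS-PAGE and transferred to PVDF. Blocked 1.5 h in BSA, primary antibody overnight at 4 °C, secondary 2 h at room temperature, detected by ECL.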
Background: Immunoblotting shows a protein as a band on a membrane.

Data set [4] concerns Mus musculus. In words: Antiinflammatory activity in DSS-induced male C57BL/6 mouse model of inflammatory bowel disease assessed as increase in body weight at 20 mg/kg, IG administered with compound and DSS for 7 days followed by DSS replacement with distilled water for 3 days. The class given is functional, organism-based. To be noted: time 10.0 day.
For data set [5], the system named is Mus musculus. The data set is described as follows: Antiinflammatory activity in DSS-induced male C57BL/6 mouse model of inflammatory bowel disease assessed as inhibition of IL-6 release in plasma at 20 mg/kg, IG administered with compound and DSS for 7 days followed by DSS replacement with distilled water for 3 days. It is filed as functional, organism-based. To be noted: time 10.0 day.

For data set [6], the system named is Mus musculus. In words: Protection against LPS-induced C57BL/6 mouse model of acute lung injury assessed as reduction in inflammatory cell infiltration in lung at 20 mg/kg, po administered 3 times for every 12 hrs followed by LPS stimulation at 5 mg/kg and measured after 6 hrs by immunohistochemical staining based analysis. Particulars: time 30.0 hrs. It is filed as functional, organism-based. The essentials:
(§3)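 LPS-induced ALI in C57BL/6 mice: 20 mg/kg orally three times at 12 h intervals, then intratracheal LPS 5 mg/kg, lungs taken at 6 h. F4/80 IHC: xylene deparaffinisation, citrate pH 6 retrieval for 25 min, primary antibody at 4 °C for 12 h, secondary 1:2000, DAB and hematoxylin. Viewed at ×20.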

Data set [7] relates to J774.A1. In words: Antiinflammatory activity in LPS-induced mouse J774.A1 cells assessed as reduction in IL-6 mRNA transcription pretreated for 2 hrs followed by LPS stimulation and measured after 6 hrs by RT-qPCR analysis. The class given is functional, cell-based. Particulars: dose 2.5-10 µM. The essentials: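 J774A.1 or THP-1 cells pretreated with compound for 2 h, then LPS 0.5 μg/mL for 6 h, in triplicate. Total RNA extracted and reverse-transcribed. IL-6 quantified by RT-qPCR over 40 cycles and normalised to β-actin.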
On the technique in general: Real-time PCR tracks product formation cycle by cycle.

A short description of data set [8]: AUC (0 to infinity) in male Sprague-Dawley rat at 10 mg/kg, po measured upto 24 hrs by triple quadrupole mass spectrometric analysis. It is filed as ADME, organism-based. Particulars: in vivo. The gist of the method: as §1
Data set [9] relates to Mus musculus. In words: Protection against LPS-induced C57BL/6 mouse model of acute lung injury assessed as reduction in number of neutrophils in BALF at 20 mg/kg, po administered 3 times for every 12 hrs followed by LPS stimulation at 5 mg/kg and measured after 6 hrs. Particulars: time 30.0 hrs. It is filed as functional, organism-based. The gist of the method: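 C57BL/6 mice, 6 per group. Gavaged at 20 mg/kg three times at 12 h intervals; controls received saline, and dexamethasone 20 mg/kg served as reference. After the last dose, LPS 5 mg/kg given intratracheally. At 6 h, blood collected for serum IL-6 by ELISA. Left lung lavaged with 3 × 200 μL saline, and BALF assayed for IL-6, total protein and neutrophil count. Mean ± SEM, n = 6.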

Data set [10] relates to THP-1. In words: Antiinflammatory activity in LPS-induced human THP-1 cells assessed as inhibition of IL-6 production pretreated for 30 mins followed by LPS stimulation and measured after 24 hrs by ELISA. It is filed as functional, cell-based. The essentials:
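Cells pretreated 30 min with a gradient of concentrations (2.5–10 μM range) or DMSO, then given LPS 0.5 μg/mL for 24 h. IL-6 in medium measured by ELISA and normalised to living cell number by MTT. Expressed as % of the LPS group, mean ± SEM of triplicates. IC50 taken from the concentration-response.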
(An ELISA detects its analyte on a solid surface through an enzyme-linked reagent.)

Data set [11] concerns J774.A1. In words: Inhibition of LPS-induced NF-kappaB activation in mouse J774.A1 cells assessed as reduction in IkappaBalpha degradation at 5 to 20 uM pretreated for 2 hrs followed by LPS stimulation and measured after 30 mins by Western blot analysis. Particulars: dose 5-20 µM, time 2.5 hrs. The class given is cell-based. The gist of the method:
as §2

Data set [12] deals with Mus musculus. In words: Protection against LPS-induced C57BL/6 mouse model of acute lung injury assessed as reduction in immune markers at 20 mg/kg, po administered 3 times for every 12 hrs followed by LPS stimulation at 5 mg/kg and measured after 6 hrs by immunohistochemical staining based analysis. The class given is functional, organism-based. To be noted: time 30.0 hrs. The essentials:
as §3

The nature of data set [13]: Acute toxicity in male ICR mouse assessed as histopathological changes in lung at 500 to 1000 mg/kg, po administered daily for 10 days by H and E staining based analysis. To be noted: in vivo, 240 h, dose 500-1000 mg/kg, time 10 day. The class given is organism-based. The gist of the method: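 Male ICR mice (8 weeks, 30 g ± 2 g), acclimatised 1 week, randomised into 1000 mg/kg, 500 mg/kg and untreated control groups (n = 24 total). Dosed by daily gavage, compound dissolved in 0.5 % DMSO then added to normal saline. Body weight and behaviour recorded daily. Euthanised after 10 days; heart, liver, spleen, lung and kidney examined by H&E staining.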

Data set [14] has as its system Mus musculus. In words: Antiinflammatory activity in DSS-induced male C57BL/6 mouse model of inflammatory bowel disease assessed as increase in colon length at 20 mg/kg, IG administered with compound and DSS for 7 days followed by DSS replacement with distilled water for 3 days. To be noted: time 10.0 day. It is filed as functional, organism-based.

In general, half-life refers to how long it takes for the measured level to halve. Low values mean fast loss, high ones slow loss. The term AUC(0-inf) denotes total exposure, with the tail of the curve extrapolated. A low value points to less exposure. A word on the pIC50: it is the negative decadic logarithm of the IC50, by convention in mol/L. Regarding `CC(=O)N1CCN(CCOc2cc(=O)oc3ccccc23)CC1`, the result in [1], in data set [4], in data set [5], in data set [6], in data set [9] and in data set [12] was Active. In addition, in data set [14], the outcome was Active. This compound gave a half-life in data set [2] of 2.36 h. In addition, in data set [3], the inhibition result was “Active”. Moreover, the figures for the Activity entry in data set [7], in data set [10] (time 24.5 hrs) and in data set [13] were “Dose-Dependent Effect”, “Dose-Dependent Effect” and “Non-Toxic”, respectively. This compound also returned an AUC(0-inf) in data set [8] of 3260 ng·h/mL. Moreover, the negative logarithm of the IC50 (pIC50) in data set [10] is 5.19. Further, the inhibition result in data set [11] is “inactive”.
